Measured values from ChEMBL document CHEMBL4393678, “Novel Tetrahydroquinazolinamines as Selective Histamine 3 Receptor Antagonists for the Treatment of Obesity” (J Med Chem, 2019).
Activity calls are given as the source filed them. The calls are words filed in the database; no cut-off is given here.

Experiments:
Mus musculus [1] = assay: Anorexic effect in 12 hrs fasted db/db-induced obese C57BL/6J mouse model assessed as reduction in cumulative food intake at 20 mg/kg, ip pretreated for 30 mins followed by food addition measured after 4 hrs; format: functional, organism-based
Mus musculus [2] = assay: Anti-obesity activity in high fat diet-induced obese C57BL/6J mouse model assessed as reduction in body fat mass at 10 mg/kg, po measured after 6 weeks relative to control by NMR-based magnetic resonance imaging analysis; format: functional; parameters: scale not given: the % may be the effect or the level left
How it was run: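 Male C57BL/6J mice on high-fat diet dosed orally for six weeks against a vehicle-treated high-fat diet group and a chow group. Body composition (fat mass, lean mass, % body fat) measured by EchoMRI live scanning. n=5-6. One-way ANOVA with Newman-Keuls test.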

Mus musculus [3] = assay: Anti-obesity activity in high fat diet-induced obese C57BL/6J mouse model assessed as reduction in body weight at 10 mg/kg, po; format: functional, organism-based; details: TDE = time-dependent effect
How it was run: (§1)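 Male C57BL/6J mice (6–8 weeks, 22–25 g) on high-fat diet, with a normal-chow group included. Daily chronic oral dosing against vehicle for six weeks. Percent body weight change followed over the treatment days, and net body weight change taken at six weeks. n=5-6 per group. Two-way ANOVA, or one-way ANOVA with Newman-Keuls test.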

Mus musculus [4] = assay: Anorexic effect in high fat diet-induced obese C57BL/6J mouse model assessed as reduction in cumulative food intake at 10 mg/kg, po pretreated for 30 mins followed by food addition measured after 4 hrs relative to control; format: functional; parameters: scale not given: the % may be the effect or the level left
How it was run: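 Male C57BL/6J mice on high-fat diet, starved 12 h (8 am–8 pm) with water available, housed singly. Oral dose in 5% gum acacia in normal saline, vehicle group alongside. Food given 30 min after dosing, and cumulative intake measured over the 4 h night phase (9 pm–1 am). One-way ANOVA with Newman-Keuls test.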

Mus musculus [5] = assay: Anti-obesity activity in high fat diet-induced obese C57BL/6J mouse model assessed as change in body weight at 10 mg/kg, po measured after 6 weeks (reference value: 3.86 +/- 0.99 g); format: functional; how it was run: as §1
Histamine H3 receptor [6] = biological target: T1, Histamine H3 receptor (Homo sapiens, UniProt Q9Y5N1); assay: (§2) Antagonist activity at recombinant human Gi-coupled H3 receptor expressed in HEK293T cells assessed as reduction in histamine-induced inhibition of forskolin-stimulated cAMP accumulation preincubated for 10 to 15 followed by histamine addition for 10 mins and subsequent forskolin-stimulation by Glo-sensor assay; format: functional, cell-based
[7] = biological target: Histamine H4 receptor (Homo sapiens) (UniProt Q9H3N8); assay: as §2, with “H4” for “H3”, “accumulation at 10 uM” for “accumulation”; format: functional, cell-based
[8] = biological target: Histamine H1 receptor (Homo sapiens) (UniProt P35367); assay: Antagonist activity at H1R (unknown origin) expressed in HEK293 cells harboring luc2P/NFAT-RE plasmid at 10 uM after 6 to 8 hrs by luciferase reporter gene assay; format: cell-based
How it was run: (§3)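 NFAT-RE luciferase assay in HEK293T cells transiently co-transfected with luc2P/NFAT-RE plasmid and receptor plasmid. Cells plated in DMEM and incubated overnight at 37 °C, 5% CO₂. Compounds and reference ligands applied for 6-8 h. Luciferase read after adding Bright-Glo substrate (1 mg/ml final).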

Histamine H2 receptor [9] = biological target: T2, Histamine H2 receptor (Homo sapiens, UniProt P25021); assay: Agonist activity at recombinant human Gs-coupled H2 receptor expressed in HEK293T cells assessed as inhibition of forskolin-stimulated cAMP accumulation preincubated for 10 to 15 followed by forskolin-stimulation by Glo-sensor assay; format: functional, cell-based
[10] = biological target: Histamine H1 receptor (Homo sapiens) (UniProt P35367); assay: Agonist activity at H1R (unknown origin) expressed in HEK293 cells harboring luc2P/NFAT-RE plasmid at 10 uM after 6 to 8 hrs by luciferase reporter gene assay; format: cell-based; how it was run: as §3
Histamine H2 receptor [11] = biological target: T2, Histamine H2 receptor; assay: Agonist activity at recombinant human Gs-coupled H2 receptor expressed in HEK293T cells assessed as inhibition of forskolin-stimulated cAMP accumulation at 10 uM preincubated for 10 to 15 followed by forskolin-stimulation by Glo-sensor assay relative to control; format: functional, cell-based; parameters: scale not given: the % may be the effect or the level left
How it was run: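 HEK293T cells were transiently co-transfected with GloSensor-22F cAMP plasmid and human H2R plasmid, then held 15–18 h at 37 °C in 5% CO2. Cells were loaded with sodium luciferin (1 mg/ml) for 90 min. Agonist mode used 10 µM compound, with luminescence read directly after 10–15 min. Screening was in triplicate, scored as ≥50% change versus control.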

[12] = biological target: Histamine H4 receptor (Homo sapiens) (UniProt Q9H3N8); assay: Agonist activity at recombinant human Gi-coupled H4 receptor expressed in HEK293T cells assessed as inhibition of forskolin-stimulated cAMP accumulation at 10 uM preincubated for 10 to 15 followed by forskolin-stimulation by Glo-sensor assay; format: functional, cell-based
Histamine H3 receptor [13] = biological target: T1, Histamine H3 receptor; assay: Displacement of [3H]N-alpha-methylhistamine from recombinant human H3 receptor expressed in HEK293T cells measured after 90 mins by liquid scintillation counting method; format: cell-based
[14] = biological target: T3, Cholecystokinin receptor type A (Homo sapiens, UniProt P32238); assay: Displacement of [I125]bolton hunter-CCK-8S from recombinant human CCK1 receptor expressed in stable CHO cells measured after 1 to 2 hrs by microscintillation counting method; format: cell-based
T3 sequence (P32238 whole entry): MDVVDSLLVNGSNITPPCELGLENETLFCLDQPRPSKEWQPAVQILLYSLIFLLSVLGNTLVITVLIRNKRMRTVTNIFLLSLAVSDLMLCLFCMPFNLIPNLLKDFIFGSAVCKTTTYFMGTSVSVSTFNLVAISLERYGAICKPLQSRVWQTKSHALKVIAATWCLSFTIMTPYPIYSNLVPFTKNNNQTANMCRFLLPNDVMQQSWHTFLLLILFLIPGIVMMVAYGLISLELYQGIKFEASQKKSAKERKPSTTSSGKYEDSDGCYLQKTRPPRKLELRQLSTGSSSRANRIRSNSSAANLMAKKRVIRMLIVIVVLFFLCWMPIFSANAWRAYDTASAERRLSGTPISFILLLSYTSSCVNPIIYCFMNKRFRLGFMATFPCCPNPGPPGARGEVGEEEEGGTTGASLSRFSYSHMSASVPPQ

[15] = Drug level in C57BL/6J mouse brain assessed as metabolite formation treated with 4-(4-Methoxyphenyl)-8-methyl-5,6,7,8-tetrahydroquinazolin-2-amine at 20 mg/kg, po by LC-MS/MS analysis; format: ADME, organism-based; details: in vivo
How it was run: (§4)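 After a single 20 mg/kg oral dose in fasted male C57BL/6J mice (n=5 per time point), the demethylated metabolite was measured by LC-MS/MS (m/z 256.1→240.1) in serum and brain homogenate up to 24 h. Metabolite/parent AUC ratio was derived.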

[16] = Drug level in C57BL/6J mouse serum assessed as metabolite formation treated with 4-(4-Methoxyphenyl)-8-methyl-5,6,7,8-tetrahydroquinazolin-2-amine at 20 mg/kg, po by LC-MS/MS analysis; format: ADME, organism-based; details: in vivo; how it was run: as §4

T2 sequence (P25021 whole entry): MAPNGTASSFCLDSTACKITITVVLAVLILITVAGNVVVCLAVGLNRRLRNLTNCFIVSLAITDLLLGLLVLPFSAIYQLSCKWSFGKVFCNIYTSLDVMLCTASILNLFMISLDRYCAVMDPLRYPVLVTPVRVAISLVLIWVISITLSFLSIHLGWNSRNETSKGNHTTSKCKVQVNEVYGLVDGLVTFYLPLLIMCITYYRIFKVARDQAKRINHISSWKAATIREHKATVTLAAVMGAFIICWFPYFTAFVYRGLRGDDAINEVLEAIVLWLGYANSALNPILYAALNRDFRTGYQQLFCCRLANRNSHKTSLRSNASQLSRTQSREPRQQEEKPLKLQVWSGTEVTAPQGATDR
T1 sequence (Q9Y5N1 whole entry): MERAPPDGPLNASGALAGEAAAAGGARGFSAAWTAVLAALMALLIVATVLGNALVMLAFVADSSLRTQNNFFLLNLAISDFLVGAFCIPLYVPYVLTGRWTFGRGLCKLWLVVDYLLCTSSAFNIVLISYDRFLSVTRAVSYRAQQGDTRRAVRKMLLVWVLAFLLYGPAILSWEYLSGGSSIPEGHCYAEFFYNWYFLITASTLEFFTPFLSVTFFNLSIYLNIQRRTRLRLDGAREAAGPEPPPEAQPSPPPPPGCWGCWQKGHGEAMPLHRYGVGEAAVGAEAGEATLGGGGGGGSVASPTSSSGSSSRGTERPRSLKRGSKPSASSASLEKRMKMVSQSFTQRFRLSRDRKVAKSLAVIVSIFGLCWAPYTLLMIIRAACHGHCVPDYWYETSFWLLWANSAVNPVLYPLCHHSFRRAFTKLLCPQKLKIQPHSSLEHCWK
Chain of Histamine H1 receptor (Homo sapiens) (P35367 whole entry): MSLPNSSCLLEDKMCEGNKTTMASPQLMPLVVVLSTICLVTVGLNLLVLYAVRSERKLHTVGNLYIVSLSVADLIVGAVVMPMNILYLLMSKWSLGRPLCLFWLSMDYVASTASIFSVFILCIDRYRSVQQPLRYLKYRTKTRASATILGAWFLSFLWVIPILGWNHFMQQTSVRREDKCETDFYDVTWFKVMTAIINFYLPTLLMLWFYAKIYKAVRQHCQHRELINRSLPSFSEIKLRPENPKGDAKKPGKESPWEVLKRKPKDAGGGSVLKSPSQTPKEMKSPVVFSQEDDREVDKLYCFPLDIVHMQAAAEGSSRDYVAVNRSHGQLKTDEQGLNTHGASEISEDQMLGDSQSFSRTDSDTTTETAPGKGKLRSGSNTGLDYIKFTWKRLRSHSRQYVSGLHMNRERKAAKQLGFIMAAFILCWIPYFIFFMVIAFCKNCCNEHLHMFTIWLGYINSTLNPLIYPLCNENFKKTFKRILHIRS
Chain of Histamine H4 receptor (Homo sapiens) (Q9H3N8 whole entry): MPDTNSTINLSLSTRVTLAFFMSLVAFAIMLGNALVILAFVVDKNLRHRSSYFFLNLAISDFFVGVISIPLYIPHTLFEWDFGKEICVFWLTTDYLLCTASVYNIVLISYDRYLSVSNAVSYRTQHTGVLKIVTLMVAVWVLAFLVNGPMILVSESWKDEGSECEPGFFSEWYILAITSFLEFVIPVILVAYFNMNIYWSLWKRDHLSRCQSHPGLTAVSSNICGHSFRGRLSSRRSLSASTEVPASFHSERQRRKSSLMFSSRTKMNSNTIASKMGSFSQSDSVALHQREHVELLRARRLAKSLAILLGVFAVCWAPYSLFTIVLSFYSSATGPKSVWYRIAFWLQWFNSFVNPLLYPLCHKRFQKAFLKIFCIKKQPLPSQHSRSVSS

Compound	IC50 (Histamine H3 receptor [6]) [nM]	inhibition [7]	inhibition [8]	EC50 (Histamine H2 receptor [9]; read-out: EC50) [nM]	Activity [10]	Activity (Histamine H2 receptor [11]) [%]	Activity [12]	also measured
CC(N)(Cc1cnc[nH]1)C(=O)O (racemic)								Activity (Mus musculus [1]): inactive
C[C@H]1CNCCc2ccc(Cl)cc21 [LORCASERIN]								Activity (Mus musculus [2]): 22.4%; Activity (Mus musculus [3]): Tde; Activity (Mus musculus [4]): 40%; Activity (Mus musculus [5]): 0.95 g
CC1CCCc2c(-c3ccc([N+](=O)[O-])cc3)nc(N)nc21 (stereo not drawn)	12300	inactive	inactive	5290	inactive	50	inactive	EC50 (Histamine H2 receptor [9]; read-out: pEC50 (converted)): 5370 nM
CC1CCCc2c1nc(N)nc2C1CCCCC1 (stereo not drawn)	240	inactive	inactive	360	inactive	50	inactive	
CC1CCCc2c(-c3ccc(F)cc3)nc(N)nc21 (stereo not drawn)	560	inactive	inactive	80	inactive		inactive	
CC1CCCc2c(-c3ccc(Br)cc3)nc(N)nc21 (stereo not drawn)	3100	inactive	inactive		inactive	< 50	inactive	EC50 (Histamine H2 receptor [9]): Not Active
CC1CCCc2c(-c3cccc(O)c3)nc(N)nc21 (stereo not drawn)	4610	inactive	inactive		inactive	< 50	inactive	EC50 (Histamine H2 receptor [9]): Not Active
CC1CCCc2c(-c3ccc(Cl)cc3)nc(N)nc21 (stereo not drawn)	900	inactive	inactive	80	inactive	50	inactive	
CC1CCCc2c(-c3cccc(Br)c3)nc(N)nc21 (stereo not drawn)	90	inactive	inactive	840	inactive	50	inactive	EC50 (Histamine H2 receptor [9]; read-out: pEC50 (converted)): 316 nM
Cc1ccc(C2(O)CCN(c3nc(C)nc4ccsc34)CC2)nc1								Ki (Histamine H3 receptor [13]): 6.07 nM
COc1cccc(-c2nc(N)nc3c2CCCC3C)c1 (stereo not drawn)	70	inactive	inactive	250	inactive	50	inactive	
CC1CCCc2c(-c3cccnc3)nc(N)nc21 (stereo not drawn)	6800	inactive	inactive		inactive	< 50	inactive	EC50 (Histamine H2 receptor [9]): Not Active
c1ccc(CNc2ccnc(Nc3ccc(OCCN4CCCCC4)cc3)n2)cc1								Ki (Histamine H3 receptor [13]): 4.49 nM
COc1ccc(-c2nc(NC(=O)c3cc4ccccc4n3CC(=O)O)ncc2CC2CCCCC2)c(OC)c1								IC50 [14]: < 50 nM
COc1ccc(-c2nc(N)nc3c2CCCC3)cc1	2750	inactive	inactive	1390	inactive		inactive	EC50 (Histamine H2 receptor [9]; read-out: pEC50 (converted)): 1290 nM
CC1CCCc2c(-c3ccc(O)cc3)nc(N)nc21 (stereo not drawn)								Drug metabolism [15]: Metabolite_Detected; Drug metabolism [16]: Metabolite_Detected
CCCCc1cc(-c2ccc(OC)cc2)nc(N)n1	4450	inactive	inactive	5180	inactive		inactive	EC50 (Histamine H2 receptor [9]; read-out: pEC50 (converted)): 5250 nM
CC1CCCc2c(-c3cccc4ccccc34)nc(N)nc21 (stereo not drawn)	2710	inactive	inactive		inactive	< 50	inactive	EC50 (Histamine H2 receptor [9]): Not Active
COc1ccc(-c2nc(N)nc3c2CC(C)CC3)cc1 (stereo not drawn)	4680	inactive	inactive	2120	inactive	50	inactive	
CC1CCCc2c(-c3ccccc3)nc(N)nc21 (stereo not drawn)	1300	inactive	inactive	100	inactive	50	inactive	
CC1CCCc2c(-c3ccc(C#N)cc3)nc(N)nc21 (stereo not drawn)	5500	inactive	inactive		inactive	< 50	inactive	EC50 (Histamine H2 receptor [9]): Not Active
Cc1ccc(-c2nc(N)nc3c2CCCC3C)cc1 (stereo not drawn)	2930	inactive	inactive	880	inactive	50	inactive	
